# Test results taken from ChEMBL document CHEMBL1136881, “2-(substituted phenyl)amino analogs of 1-methoxyspirobrassinol methyl ether: synthesis and anticancer activity” (Bioorg Med Chem, 2009).
# The source made the active and inactive calls. The rule behind the calls is not given here.
# Legend:
# Jurkat = test: Cytotoxicity against human Jurkat cells after 72 hrs by MTT assay; assay type: functional, cell-based
# How it was run: (§1)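 MTT microculture assay. Cells were seeded per well at 3 × 10³ (A-549, MCF-7, MDA-MB-231; DMEM), 5 × 10³ (HeLa; RPMI 1640) or 1 × 10⁴ (Jurkat, CEM; RPMI 1640), all with 10% FCS. Final concentrations were 10⁻⁴–10⁻⁶ mol·L⁻¹ (4 levels), for 72 h. MTT was then added for 4 h and SDS for 12 h, and A540 read. IC50 was taken against blank-corrected untreated control.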
# A549 = test: Cytotoxicity against human A549 cells after 72 hrs by MTT assay; assay type: functional, cell-based; conditions: A549, 72 h
# HeLa = test: Cytotoxicity against human HeLa cells after 72 hrs by MTT assay; assay type: functional, cell-based
# MCF7 = test: Cytotoxicity against human MCF7 cells after 72 hrs by MTT assay; assay type: functional, cell-based; conditions: MCF7, 72 h; how it was run: as §1
# CCRF-CEM = test: Cytotoxicity against human CCRF-CEM cells after 72 hrs by MTT assay; assay type: functional, cell-based; how it was run: as §1
# MDA-MB-231 = test: Cytotoxicity against human MDA-MB-231 cells after 72 hrs by MTT assay; assay type: functional, cell-based; conditions: MDA-MB-231, 72 h; how it was run: as §1
# Bacillus subtilis = test: Antibacterial activity against Bacillus subtilis CCM 4062 at 20 ug/2.5 ul/6 mm disk after 24 hrs by disk diffusion assay; assay type: functional, organism-based
# How it was run: (§2)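 Inoculum was prepared from an overnight blood-agar culture and adjusted in saline to 1.5 × 10⁸ CFU/ml (0.5 McFarland). It was swabbed evenly onto Mueller–Hinton or Sabouraud agar, and paper disks were applied. Plates were incubated 24 h at 37 °C. The read-out was inhibition-zone diameter around the disk, run alongside clinical antimicrobial reference agents.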
# Streptococcus pyogenes = test: Antibacterial activity against Streptococcus pyogenes CCM 4425 at 20 ug/2.5 ul/6 mm disk after 24 hrs by disk diffusion assay; assay type: functional; how it was run: as §2
Compound,IC50 (Jurkat),IC50 (A549),IC50 (HeLa),IC50 (MCF7),IC50 (CCRF-CEM),IC50 (MDA-MB-231),Activity (Bacillus subtilis),diameter of the inhibition zone (DIZ) (Streptococcus pyogenes)
CON1c2ccccc2[C@@]2(CN=C(SC)S2)[C@@H]1Oc1ccccc1 (relative stereo),100 µM,100 µM,100 µM,100 µM,100 µM,100 µM,–,–
CON1c2ccccc2[C@@]2(CN=C(SC)S2)[C@H]1Nc1ccccc1 (relative stereo),100 µM,100 µM,31.9 µM,100 µM,100 µM,100 µM,–,–
CON1c2ccccc2[C@@]2(CN=C(SC)S2)[C@H]1Nc1ccc(C)cc1 (relative stereo),33.3 µM,100 µM,36.8 µM,100 µM,100 µM,100 µM,–,–
CN[C@@H]1N(OC)c2ccccc2[C@@]12CN=C(SC)S2 (relative stereo),100 µM,100 µM,33.6 µM,100 µM,100 µM,100 µM,–,–
CON1c2ccccc2[C@@]2(CN=C(SC)S2)[C@H]1Oc1ccccc1 (relative stereo),100 µM,100 µM,100 µM,100 µM,100 µM,100 µM,–,–
CON1c2ccccc2[C@@]2(CN=C(SC)S2)[C@@H]1Nc1ccccc1Cl (relative stereo),29.4 µM,100 µM,76.8 µM,100 µM,36 µM,100 µM,–,–
CO[C@H]1N(OC)c2ccccc2[C@@]12CN=C(SC)S2 (relative stereo),30.2 µM,100 µM,48.9 µM,100 µM,100 µM,100 µM,–,–
CO[C@@H]1N(OC)c2ccccc2[C@@]12CN=C(SC)S2 (relative stereo),57.4 µM,100 µM,53.2 µM,100 µM,100 µM,100 µM,–,–
CON1c2ccccc2[C@@]2(CN=C(SC)S2)[C@@H]1Nc1ccc(Cl)c(Cl)c1 (relative stereo),10 µM,24.7 µM,15.4 µM,100 µM,100 µM,35.5 µM,–,–
CON1c2ccccc2[C@@]2(CN=C(SC)S2)[C@@H]1Nc1ccc(C(F)(F)F)cc1 (relative stereo),41.8 µM,1 µM,81.9 µM,100 µM,74.3 µM,88 µM,Active,–
CON1c2ccccc2[C@@]2(CN=C(SC)S2)[C@@H]1Nc1ccc(Cl)cc1 (relative stereo),30.7 µM,85.9 µM,44.8 µM,100 µM,37.4 µM,100 µM,–,–
COc1ccc(N[C@H]2N(OC)c3ccccc3[C@@]23CN=C(SC)S3)cc1 (relative stereo),69.4 µM,100 µM,100 µM,100 µM,15.5 µM,64 µM,–,–
CON1c2ccccc2[C@@]2(CN=C(SC)S2)[C@H]1Nc1ccccc1Cl (relative stereo),43 µM,82 µM,100 µM,100 µM,75.8 µM,100 µM,–,–
CON1c2ccccc2[C@@]2(CN=C(SC)S2)[C@H]1Nc1ccc([N+](=O)[O-])cc1 (relative stereo),100 µM,30.2 µM,100 µM,88 µM,54.5 µM,100 µM,–,–
CON1c2ccccc2[C@@]2(CN=C(SC)S2)[C@@H]1Nc1ccc([N+](=O)[O-])cc1 (relative stereo),10 µM,100 µM,50 µM,100 µM,100 µM,100 µM,–,–
CON1c2ccccc2[C@@]2(CN=C(SC)S2)[C@H]1Nc1ccc(Cl)c(Cl)c1 (relative stereo),21 µM,21.1 µM,21.8 µM,22.6 µM,22.6 µM,20.7 µM,Active,–
CON1c2ccccc2[C@@]2(CN=C(SC)S2)[C@@H]1Nc1ccccc1 (relative stereo),17.8 µM,100 µM,25.8 µM,100 µM,31.8 µM,62 µM,–,–
CON1c2ccccc2[C@@]2(CN=C(SC)S2)[C@H]1Nc1ccc(C)c(C)c1 (relative stereo),47.1 µM,42.6 µM,23.8 µM,58 µM,45.5 µM,100 µM,–,–
CON1c2ccccc2[C@@]2(CN=C(SC)S2)[C@@H]1Nc1ccc(C)c(C)c1 (relative stereo),10 µM,100 µM,54.9 µM,100 µM,100 µM,100 µM,–,–
CON1c2ccccc2[C@@]2(CN=C(SC)S2)[C@H]1Nc1ccc(Cl)cc1 (relative stereo),100 µM,22.3 µM,22.3 µM,28.5 µM,100 µM,20.7 µM,–,–
CON1c2ccccc2[C@@]2(CN=C(SC)S2)[C@H]1Nc1ccc(Br)cc1 (relative stereo),33.4 µM,35.1 µM,81.5 µM,34.1 µM,28.7 µM,100 µM,–,–
COc1ccc(N[C@@H]2N(OC)c3ccccc3[C@@]23CN=C(SC)S3)cc1 (relative stereo),34.8 µM,73.9 µM,81.5 µM,100 µM,10 µM,100 µM,–,–
CON1c2ccccc2[C@@]2(CN=C(SC)S2)[C@H]1Nc1ccc(C(F)(F)F)cc1 (relative stereo),28.4 µM,46.6 µM,34.9 µM,66.8 µM,54 µM,31.1 µM,Active,–
CON1c2ccccc2[C@@]2(CN=C(SC)S2)[C@@H]1Nc1ccc(C)cc1 (relative stereo),6.6 µM,100 µM,100 µM,100 µM,64.7 µM,78.7 µM,–,–
"CON1c2ccccc2[C@@]2(CN=C(SC)S2)[C@@H]1Nc1ccc(Br)cc1 (single isomer, unassigned)",29.3 µM,100 µM,55.7 µM,100 µM,54.8 µM,100 µM,–,7 mm
COc1cccc2c1C(=O)c1c(O)c3c(c(O)c1C2=O)C[C@@](O)(C(=O)CO)C[C@@H]3O[C@H]1C[C@H](N)[C@H](O)[C@H](C)O1 [DOXORUBICIN],0.078 µM,–,–,0.5 µM,0.09 µM,0.2 µM,–,–
COc1cc([C@@H]2c3cc4c(cc3[C@@H](O[C@@H]3O[C@@H]5CO[C@@H](C)O[C@H]5[C@H](O)[C@H]3O)[C@H]3COC(=O)[C@H]23)OCO4)cc(OC)c1O [ETOPOSIDE],1.2 µM,14.3 µM,3.9 µM,10.9 µM,1.1 µM,21.2 µM,–,–
